# Laboratory results from article PMC3201796 (Cell host & microbe, 2011).
# Where two headings read alike, the source gives them in different places.
# Key:
# HSV-1F = experiment: Human tonsillar tissue ex vivo infected with HSV-1; format: cell-based
# HSV-2 [1] = format: cell-based; settings: for Virus production (TCID50/ml): M/M
# HEL cells = experiment: Cytotoxicity by cell morphology; format: cell-based, human
# Procedure, shortened: (§1)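 Run in non-infected cultures in parallel with the antiviral assay. Cells exposed to test compound and examined microscopically at day 3. MCC is the lowest concentration giving a detectable change in cell morphology.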
# HSV-2G [2] = experiment: Human cervico-vaginal tissue ex vivo infected with HSV-2G; format: cell-based; settings: 150 μg/ml
# HIV-1 = settings: 1% vaginal gel, 889 women, CAPRISA 004; ref Abdool Karim et al., 2010; cited from earlier work
# [3] = MTT viability assay in epithelial TZM-Bl cells; format: cell-based, human; settings: up to 1,000 μg/ml; data not shown
# Procedure, shortened: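 Confluent TZM-Bl epithelial monolayers exposed to a range of test compound concentrations for 3–4 days, then given MTT dye. Viable cells convert it to formazan, measured by optical density.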
# HSV-2 [4] = format: cell-based; settings: day 6, M/M
# [5] = in vivo; cited from earlier work
# HSV-1KOS = experiment: Organotypic epithelial raft cultures infected with HSV-1; format: cell-based
# HSV-1 = experiment: HSV-1-infected athymic nude mice; format: in vivo
# Procedure, shortened: (§2)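 Female NMRI athymic nude or hairless mice (~20 g, ~4 weeks; groups of five) scarified over ~1 cm² lumbosacral area with HSV-1 KOS (5×10^3 PFU) or HSV-2 G (5×10^2). Test compound 1% in 100% DMSO or CAPRISA 004-type gel, topical twice daily for 5 days from 1-2 h post-infection; same vehicle without drug as placebo. Lesions and mortality recorded over one month; Kaplan-Meier survival, log-rank test.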
# HSV-2 [6] = settings: 1% vaginal gel, CAPRISA 004; ref Cates, 2010; cited from earlier work
# HIV-1LAI = experiment: Tonsillar tissue coinfected with HSV-2G and HIV-1LAI, p24 release; format: cell-based; settings: 66 μg/ml
# Procedure, shortened: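 Tonsil tissue blocks (~2 mm) kept on collagen sponge at the air–liquid interface; 27 blocks per condition (9 per well). Infected with HSV-2 strain G, then HIV-1 LAI. Test compound added 12 h before infection and replenished at each medium change for the whole culture. p24 in medium over 3-day periods measured by bead-based assay. Six donors; means ± SEM.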
# HSV-1 and HSV-2 = format: cell-based; settings: Fibroblast, read-out: EC50 values (inhibition of cytopathicity), range
# Procedure, shortened: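 HEL fibroblasts or primary human keratinocytes (from neonatal foreskin) infected at 100 TCID50 per strain and grown 3 days at 37 °C, 5% CO2, with a range of test compound concentrations. CPE scored visually. […] Means of at least two independent experiments, ± SD.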
# [7] = system: HSV-2 (strain NS and RV-124); experiment: Virus yield reduction assay; format: cell-based
# Procedure, shortened: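 HEL monolayers infected with HSV-2 clinical isolates NS or RV-124 at two moi for 2 h at 37 °C, then washed and given test compound in duplicate. At 24, 48 and 72 h, virus released by freeze-thaw and titrated by plaque assay on HEL cells.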
# Cytostatic activity [8] = format: cell-based; settings: human, PHKs, non-infected
# HSV-2G [9] = experiment: Organotypic epithelial raft cultures infected with HSV-2; format: cell-based
# HSV-2G [10] = experiment: Tonsillar tissue coinfected with HSV-2G and HIV-1LAI, HSV-2 DNA release; format: cell-based; settings: 66 μg/ml; coinfected with HIV-1LAI; n=6
# Procedure, shortened: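 Human tonsillar tissue blocks sequentially infected with HSV-2 G then HIV-1 LAI; 27 blocks per condition, 9 per well in 3 ml medium. Tenofovir at 66 µg/ml kept throughout culture; untreated donor-matched tissues as control. HSV-2 DNA release into medium measured by quantitative real-time PCR; release pooled from 27 blocks per donor; 6 donors.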
# PHKs = experiment: Cytotoxicity by cell morphology; format: cell-based, human; settings: non-infected
# Procedure, shortened: as §1
# HSV-2 [11] = experiment: HSV-2 cytopathicity in primary monocyte/macrophage cultures; format: cell-based; settings: day 6, M/M
# HSV-2G, HSV-2MS = experiment: Human tonsillar tissue ex vivo infected with HSV-2; format: cell-based; settings: 66 μg/ml
# HSV-2 [12] = experiment: HSV-2-infected athymic nude mice; format: in vivo
# Procedure, shortened: as §2
# Cytostatic activity [13] = format: cell-based; settings: human, HEL cells, non-infected
# [14] = 1% gel as in CAPRISA 004, topical
# [15] = 1% in DMSO, topical, 5 days from day of infection
smiles,measurement,setting,value
"C[C@H](Cn1cnc2c(N)ncnc21)OCP(=O)(O)O [Tenofovir, (R)-9-[2-(phosphonylmethoxypropyl)adenine]]",reduction of replication vs donor-matched untreated tissue,"HSV-1F; 66 μg/ml, HSV-1F",99 ± 0.1%
same,EC50,"HSV-1F; Human alphaherpesvirus 1, in Homo sapiens, read-out: EC50 for HSV suppression",7 µg/mL
same,Virus production (TCID50/ml),"HSV-2 [1]; 0.04 μg/ml, day 6",3.2×10^5 TCID50/ml
same,Virus production (TCID50/ml),"HSV-2 [1]; 0.2 μg/ml, day 6",3×10^5 TCID50/ml
same,HSV-2 production,"HSV-2 [1]; 1 μg/ml or 0.2 μg/ml, no significant protective effect",2.4 to 3.0 × 10^5 TCID50/ml
same,Virus production (TCID50/ml),"HSV-2 [1]; 1 μg/ml, day 6",2.4×10^5 TCID50/ml
same,Virus production (TCID50/ml),"HSV-2 [1]; 5 μg/ml, day 6",7.2× 10^4 TCID50/ml
same,Virus production (TCID50/ml),"HSV-2 [1]; 20 μg/ml, day 6",1.3×10^4 TCID50/ml
same,drop in HSV-2 production,"HSV-2 [1]; 20 μg/ml, from 3.7 × 10^5 TCID50/ml in untreated",more than one log10
same,Virus production (TCID50/ml),"HSV-2 [1]; 100 μg/ml, day 6",No virus
same,Virus production (TCID50/ml),"HSV-2 [1]; 500 μg/ml, day 6 post infection",No virus
same,HSV-2 replication in M/M,HSV-2 [1]; 500 and 100 μg/ml,completely suppressed
same,Cell toxicity MCC (minimum cytotoxic concentration),"HEL cells; HEL, non-infected, cell morphology",>400 µg/mL
same,cytotoxicity as assessed from HEL cell morphology,HEL cells; highest drug concentrations used (500 μg/ml),no signs of tenofovir cytotoxicity
same,reduction of HSV-2G replication (averaged over experiments),HSV-2G [2],78 ± 9%
same,HSV-2G DNA in culture medium,"HSV-2G [2]; untreated 6.6 log10 copies/ml, n=5",5.5 log10 copies/mL
same,reduction of HIV-1 sexual transmission,HIV-1,39%
same,MTT dye viability testing,[3],did not show measurable toxicity
same,Virus production (PFU/ml),HSV-2 [4]; 0.04 μg/ml,8.5×10^4 PFU/ml
same,Virus production (PFU/ml),HSV-2 [4]; 0.2 μg/ml,7.3×10^4 PFU/ml
same,Virus production (PFU/ml),HSV-2 [4]; 1 μg/ml,6.6×10^4 PFU/ml
same,Virus production (PFU/ml),HSV-2 [4]; 5 μg/ml,1.9×10^4 PFU/ml
same,Virus production (PFU/ml),HSV-2 [4]; 20 μg/ml,2.2×10^3 PFU/ml
same,Virus production (PFU/ml),HSV-2 [4]; 100 μg/ml,No virus
same,Virus production (PFU/ml),HSV-2 [4]; 500 μg/ml,No virus
same,AUC24hr in cervico-vaginal fluid,[5],18600 µg·h/mL
same,level in cervico-vaginal fluid at 24 hr post drug exposure,[5],~ 100 μg/ml
same,log10 reduction in virus production,HSV-1KOS; 50 μg/ml,0.81 log10
same,protection of virus-induced cytopathicity,HSV-1KOS; 200 μg/ml,complete CPE protection
same,log10 reduction in virus production,"HSV-1KOS; 200 μg/ml, 5 days of treatment",2.6 log10
same,appearance of lesions and death vs placebo gel,HSV-1; [14],delayed the appearance of herpesvirus-related lesions and subsequent death
same,morbidity and survival,HSV-1; [15],statistically significant suppression of morbidity and prolonged the survival
same,reduction of the risk of acquisition of HSV-2,HSV-2 [6],51%
same,inhibition of HIV-1LAI,HIV-1LAI,inhibited completely
same,EC50,HSV-1 and HSV-2,103 to 193 µg/mL
same,changes in cell number,"[7]; HEL cells, any drug concentration",no changes in cell number
same,EC99 (drug concentration that decreases virus titers by two orders of magnitude),"[7]; HSV-2 RV-124 and NS, two moi, 24, 48, 72 h post-infection, PFU reduction",214 to 390 µg/mL
same,CC50 at 3 days,Cytostatic activity [8],> 50 µg/mL
same,activity against HSV-2 in rafts,HSV-2G [9]; 2 μg/ml,inactive
same,log10 reduction in virus production,HSV-2G [9]; 50 μg/ml,1.75 log10
same,protection of virus-induced cytopathicity,HSV-2G [9]; 200 μg/ml,complete CPE protection
same,log10 reduction in virus production,"HSV-2G [9]; 200 μg/ml, 5 days of treatment",5.4 log10
same,protection of raft epithelium (histology),HSV-2G [9]; 20 and 5 μg/ml,partially protective
same,suppression of HSV-2G replication,HSV-2G [10],96 ± 1%
same,Cell toxicity MCC (minimum cytotoxic concentration),PHKs,>200 µg/mL
same,Cytopathicity (CPE) (%),HSV-2 [11]; 0.04 μg/ml,85%
same,Cytopathicity (CPE) (%),HSV-2 [11]; 0.2 μg/ml,80%
same,Cytopathicity (CPE) (%),HSV-2 [11]; 5 μg/ml,60%
same,Cytopathicity (CPE) (%),HSV-2 [11]; 20 μg/ml,5%
same,Cytopathicity (CPE) (%),HSV-2 [11]; 100 μg/ml,None
same,Cytopathicity (CPE) (%),HSV-2 [11]; 500 μg/ml,None
same,reduction of replication vs donor-matched untreated tissue,"HSV-2G, HSV-2MS; HSV-2G",87 ± 12%
same,reduction of replication vs donor-matched untreated tissue,"HSV-2G, HSV-2MS; HSV-2MS",91.7 ± 3.2%
same,appearance of lesions and death vs placebo gel,HSV-2 [12]; [14],delayed the appearance of herpesvirus-related lesions and subsequent death
same,morbidity and survival,HSV-2 [12]; [15],statistically significant suppression of morbidity and prolonged the survival
same,CC50 at 3 days,Cytostatic activity [13],547 ± 39 µg/mL
